Non-standard residues stand in square brackets, D forms with d. Residues, ends and D or L forms follow the SMILES beside them. *: point of attachment. NHCH(iBu)2 = CC(C)CC(CC(C)C)N*; X1 = CC(C)CCOC[C@H](CC(C)C)N*; X11 = CCCCC[C@@H](CC(C)C)N*; Leu(ol) = CC(C)C[C@H](N)CO; X10 = CCCOC[C@H](CC(C)C)N*; X4 = CCCCCC[C@H](CC(C)C)N*; X12 = CCCC[C@H](CC(C)C)N*; X8 = CCCC[C@@H](CC(C)C)N*; X5 = CCOC[C@H](CC(C)C)N*; X9 = CCC[C@@H](CC(C)C)N*; X3 = COC[C@H](CC(C)C)N*; X6 = CCC[C@H](CC(C)C)N*; X2 = CCCCC(CCCC)N*
Key:
[1] = biological target: Gastrin-releasing peptide receptor (Mus musculus, UniProt P21729); assay: Inhibition against Swiss 3T3 murine fibroblast cells.; type: functional, cell-based
Chain of Gastrin-releasing peptide receptor (P21729 whole entry): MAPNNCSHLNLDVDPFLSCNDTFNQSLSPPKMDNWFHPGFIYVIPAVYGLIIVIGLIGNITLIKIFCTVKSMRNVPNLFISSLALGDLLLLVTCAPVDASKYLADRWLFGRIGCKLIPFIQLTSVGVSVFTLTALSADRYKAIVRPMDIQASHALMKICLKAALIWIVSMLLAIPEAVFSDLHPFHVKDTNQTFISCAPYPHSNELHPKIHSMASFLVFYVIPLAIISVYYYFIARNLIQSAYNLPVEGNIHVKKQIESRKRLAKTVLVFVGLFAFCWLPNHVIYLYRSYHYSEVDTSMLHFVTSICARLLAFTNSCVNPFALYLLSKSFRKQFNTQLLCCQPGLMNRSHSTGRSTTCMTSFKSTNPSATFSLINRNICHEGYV
How it was run: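 Competitive binding on confluent Swiss 3T3 monolayers grown in DMEM with 10% FBS and 2 mM glutamine. [3H-Phe15]GRP-15-27 amide used at 2 nM final, at 15 °C for 1–2 h. Nonspecific binding defined with excess unlabeled GRP. Run in triplicate in at least two trials; mean IC50 reported.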

[2] = Compound was evaluated for mitogenic stimulation against Swiss 3T3 murine fibroblast cells.; type: functional, cell-based, Mus musculus
How it was run: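 Confluent Swiss 3T3 monolayers held in serum-free DMEM for 48 h, then peptide and 23 nM [3H]thymidine added. After 48 h more, cells detached with trypsin/5 mM EDTA and filter-harvested to measure [3H]thymidine uptake. EC50 is the mean of at least two independent experiments.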

IC50 [1] [nM]	Compound	EC50 [2] [nM]
11	CCCCC[C@@H](CC(C)C)NC(=O)[C@H](Cc1c[nH]cn1)NC(=O)CNC(=O)[C@@H](NC(=O)[C@H](C)NC(=O)[C@H](Cc1c[nH]c2ccccc12)NC(=O)[C@H](Cc1c[nH]cn1)NC(C)=O)C(C)C (Ac-HWAVGH-X11)	
3.2	CCCOC[C@H](CC(C)C)NC(=O)[C@H](Cc1c[nH]cn1)NC(=O)CNC(=O)[C@@H](NC(=O)[C@H](C)NC(=O)[C@H](Cc1c[nH]c2ccccc12)NC(=O)[C@H](Cc1c[nH]cn1)NC(C)=O)C(C)C (Ac-HWAVGH-X10)	
4.9	CCC[C@@H](CC(C)C)NC(=O)[C@H](Cc1c[nH]cn1)NC(=O)CNC(=O)[C@@H](NC(=O)[C@H](C)NC(=O)[C@H](Cc1c[nH]c2ccccc12)NC(=O)[C@H](Cc1c[nH]cn1)NC(C)=O)C(C)C (Ac-HWAVGH-X9)	
2.8	CCCCCC[C@H](CC(C)C)NC(=O)[C@H](Cc1c[nH]cn1)NC(=O)CNC(=O)[C@@H](NC(=O)[C@H](C)NC(=O)[C@H](Cc1c[nH]c2ccccc12)NC(=O)[C@H](Cc1c[nH]cn1)NC(C)=O)C(C)C (Ac-HWAVGH-X4)	
6.2	CCOC[C@H](CC(C)C)NC(=O)[C@H](Cc1c[nH]cn1)NC(=O)CNC(=O)[C@@H](NC(=O)[C@H](C)NC(=O)[C@H](Cc1c[nH]c2ccccc12)NC(=O)[C@H](Cc1c[nH]cn1)NC(C)=O)C(C)C (Ac-HWAVGH-X5)	
81	CC(=O)N[C@@H](Cc1c[nH]cn1)C(=O)N[C@@H](Cc1c[nH]c2ccccc12)C(=O)N[C@@H](C)C(=O)N[C@H](C(=O)NCC(=O)N[C@@H](Cc1c[nH]cn1)C(=O)N[C@H](CO)CC(C)C)C(C)C (Ac-HWAVGH[Leu(ol)])	
2.4	CCCC[C@@H](CC(C)C)NC(=O)[C@H](Cc1c[nH]cn1)NC(=O)CNC(=O)[C@@H](NC(=O)[C@H](C)NC(=O)[C@H](Cc1c[nH]c2ccccc12)NC(=O)[C@H](Cc1c[nH]cn1)NC(C)=O)C(C)C (Ac-HWAVGH-X8)	

The next lines start with the compound.

Compound	IC50 [1] [nM]	EC50 [2] [nM]
CCOC[C@H](CC(C)C)NC(=O)[C@H](Cc1c[nH]cn1)NC(=O)[C@H](C)NC(=O)[C@@H](NC(=O)[C@H](C)NC(=O)[C@H](Cc1c[nH]c2ccccc12)NC(=O)[C@H](Cc1c[nH]cn1)NC(C)=O)C(C)C	410	
CCOC[C@H](CC(C)C)NC(=O)[C@H](Cc1c[nH]cn1)NC(=O)[C@@H](C)NC(=O)[C@@H](NC(=O)[C@H](C)NC(=O)[C@H](Cc1c[nH]c2ccccc12)NC(=O)[C@H](Cc1c[nH]cn1)NC(C)=O)C(C)C	5	
CCCCC(CCCC)NC(=O)[C@H](Cc1cnc[nH]1)NC(=O)CNC(=O)[C@@H](NC(=O)[C@H](C)NC(=O)[C@H](Cc1c[nH]c2ccccc12)NC(=O)[C@H](Cc1cnc[nH]1)NC(C)=O)C(C)C (Ac-HWAVGH-X2)	3.3	
CCCC[C@H](CC(C)C)NC(=O)[C@H](Cc1cnc[nH]1)NC(=O)CNC(=O)[C@@H](NC(=O)[C@H](C)NC(=O)[C@H](Cc1c[nH]c2ccccc12)NC(=O)[C@H](Cc1cnc[nH]1)NC(C)=O)C(C)C (Ac-HWAVGH-X12)	1.4	
CSCC[C@H](NC(=O)[C@H](CC(C)C)NC(=O)[C@H](Cc1c[nH]cn1)NC(=O)CNC(=O)[C@@H](NC(=O)[C@H](C)NC(=O)[C@H](Cc1c[nH]c2ccccc12)NC(=O)[C@H](Cc1c[nH]cn1)NC(=O)C(C)(C)C)C(C)C)C(N)=O	4.1	0.2
CSCC[C@H](NC(=O)[C@H](CC(C)C)NC(=O)[C@H](Cc1c[nH]cn1)NC(=O)[C@H](C)NC(=O)[C@@H](NC(=O)[C@H](C)NC(=O)[C@H](Cc1c[nH]c2ccccc12)NC(=O)[C@H](Cc1c[nH]cn1)NC(C)=O)C(C)C)C(N)=O	180	20
CCC[C@H](CC(C)C)NC(=O)[C@H](Cc1cnc[nH]1)NC(=O)CNC(=O)[C@@H](NC(=O)[C@H](C)NC(=O)[C@H](Cc1c[nH]c2ccccc12)NC(=O)[C@H](Cc1cnc[nH]1)NC(C)=O)C(C)C (Ac-HWAVGH-X6)	2.6	
COC[C@H](CC(C)C)NC(=O)[C@H](Cc1c[nH]cn1)NC(=O)CNC(=O)[C@@H](NC(=O)[C@H](C)NC(=O)[C@H](Cc1c[nH]c2ccccc12)NC(=O)[C@H](Cc1c[nH]cn1)NC(C)=O)C(C)C (Ac-HWAVGH-X3)	8.3	
CC(=O)N[C@@H](Cc1c[nH]cn1)C(=O)N[C@@H](Cc1c[nH]c2ccccc12)C(=O)N[C@@H](C)C(=O)N[C@H](C(=O)NCC(=O)N[C@@H](Cc1c[nH]cn1)C(=O)N[C@H](COCCC(C)C)CC(C)C)C(C)C (Ac-HWAVGH-X1)	11	
CSCC[C@H](NC(=O)[C@H](CC(C)C)NC(=O)[C@H](Cc1c[nH]cn1)NC(=O)CNC(=O)[C@@H](NC(=O)[C@H](C)NC(=O)[C@H](Cc1c[nH]c2ccccc12)NC(=O)[C@H](Cc1c[nH]cn1)NC(C)=O)C(C)C)C(N)=O	1.8	0.2
CSCC[C@H](NC(=O)[C@H](CC(C)C)NC(=O)[C@H](Cc1c[nH]cn1)NC(=O)[C@@H](C)NC(=O)[C@@H](NC(=O)[C@H](C)NC(=O)[C@H](Cc1c[nH]c2ccccc12)NC(=O)[C@H](Cc1c[nH]cn1)NC(C)=O)C(C)C)C(N)=O	3.2	0.2
CC(=O)N[C@@H](Cc1c[nH]cn1)C(=O)N[C@@H](Cc1c[nH]c2ccccc12)C(=O)N[C@@H](C)C(=O)N[C@H](C(=O)NCC(=O)N[C@@H](Cc1c[nH]cn1)C(=O)NC(CC(C)C)CC(C)C)C(C)C (Ac-HWAVGH-{NHCH(iBu)2})	1.2	
